Published values of several laboratories.
Compare with care: the assays were run in different laboratories.
Target: Ephrin type-A receptor 4 (EPHA4, Homo sapiens, UniProt P54764)

assay | conditions | endpoint | result | SMILES
enzyme activity, inhibitor | 1 µM | activity vs control | 6% | Cc1ccc(C(=O)NCc2ccsc2)cc1C#Cc1cn(C(C)C)c2ncnc(N)c12
cell-free assay, competition with immobilised ligand | 1 µM | remaining binding | 100% | COc1ccc2cc(OCC3(C(=O)O)CN(C(=O)c4ccc(F)cc4)C3)ccc2c1
cell-free assay | 23.5 nM | remaining signal | 22% | Cc1ccc(C(=O)Nc2ccc(CN3CCN(C)CC3)c(C(F)(F)F)c2)cc1C#Cc1cnc2cccnn12
enzyme activity, inhibitor | 0.1 µM | activity vs control | 73% | Cc1cc(NC(=O)c2cccc3cc(-c4cccc5[nH]nc(N)c45)ccc23)ccc1F
cell-free assay, competition with immobilised ligand | 1 µM | remaining binding | 100% | Cc1noc([C@H]2C[C@@H](c3ccc(C(F)(F)F)cc3)CN(C(=O)N3CCS(=O)(=O)C3)C2)n1
enzyme activity, inhibitor | 10 µM | inhibition | 46% | CCN(CC)CCNC(=O)c1c(C)[nH]c(/C=C2\C(=O)Nc3ccc(F)cc32)c1C
enzyme activity, inhibitor | 10 µM | remaining activity | 85% | CCN(CC)c1ccc(C2=NNC(=O)CC2C)cc1[N+](=O)[O-] (stereo not shown)
enzyme activity, inhibitor | 10 µM | remaining activity | 87% | FC(F)c1nc2ccccc2n1-c1nc(N2CCOCC2)nc(N2CCOCC2)n1
cell-free assay, competition with immobilised ligand | 1 µM | remaining binding | 95.7% | CCCCN(CCCC)C(=O)CN1C[C@@H](c2cc(OC)c3c(c2)OCO3)[C@H](C(=O)O)[C@H]1CC(C)(C)CCC
enzyme activity, inhibitor, radiometric | 1 µM | remaining activity | 99% | CC(C)(C)c1nc2c(s1)c1nc(N)ncc1c1ccc(NS(=O)(=O)c3c(F)cccc3F)c(F)c12
cell-free assay, competition with immobilised ligand | 1 µM | remaining binding | 89% | N#CC1(c2ccccn2)CCN(Cc2cc(C(=O)N3CCCC3)c(=O)n3ccccc23)CC1
enzyme activity, inhibitor | 1 µM | remaining activity | 99% | COc1cc(Cl)c(C(=O)N[C@@H](CN[C@H]2CC[C@@H](N)CC2)Cc2ccc(C#N)cc2)cc1-c1ccc(CN[C@H](C)c2ccc(C)cc2)o1
cell-free assay, competition with immobilised ligand | 1 µM | remaining binding | 100% | CCC(=O)N[C@@H]1CC[C@H](C(=O)N(C)c2ccc(-c3nc4ccccc4o3)cc2)C1
enzyme activity, inhibitor | 1 µM | inhibition | 10% | COc1cc2ncnc(Nc3ccc(Oc4ccccc4)c(C)c3C)c2cc1OC
enzyme activity, inhibitor | 10 µM | inhibition | 56% | CNC(=O)c1cc(Oc2ccc(NC(=O)Nc3ccc(Cl)c(C(F)(F)F)c3)cc2)ccn1
enzyme activity, inhibitor, radiometric | 1 µM | remaining activity | 73% | COc1cc(Nc2cnc(C#N)c(O[C@H](C)CN(C)C)n2)ncc1-c1cnn(C)c1
cell-free assay | 20 µM | remaining signal | 0% | Nc1ncnc2occ(-c3ccc(NC(=O)Nc4cc(C(F)(F)F)ccc4F)cc3)c12
enzyme activity, inhibitor | 5 µM | remaining activity | 100% | O=C(Nc1cnn(-c2csc(C(=O)NC3COC3)c2)c1)Nc1ccccc1Cl
cell-free assay | 0.5 µM | remaining signal | 94% | O=C1NC(=O)c2cc(Nc3ccc(F)cc3)c(Nc3ccc(F)cc3)cc21
enzyme activity, inhibitor | 10 µM | inhibition | 28% | Cc1ccc(Nc2nccc(N(C)c3ccc4c(C)n(C)nc4c3)n2)cc1S(N)(=O)=O
enzyme activity, inhibitor, radiometric | 1 µM | inhibition | 83% | CNC(=O)c1cc2c(Oc3ccc(NC(=O)C4(C(=O)Nc5ccc(F)cc5)CC4)cc3)ccnc2cc1OC
cell-free assay, competition with immobilised ligand | 1 µM | remaining binding | 99% | Cc1c(NC(=O)c2cc(C(N)=O)nc3cc(F)ccc23)c(C(F)(F)F)nn1Cc1ccc(C#N)cc1
cell-free assay | 0.5 µM | remaining signal | 93.1% | O=C1Nc2ccc(Cl)cc2C1=Cc1cc(Cl)c(O)c(Cl)c1
cell-free assay, competition with immobilised ligand | 1 µM | remaining binding | 100% | CCS(=O)(=O)c1cc2cc(C[C@](O)(CC(C)(C)c3ccc(F)cc3C(N)=O)C(F)(F)F)[nH]c2cn1
enzyme activity, inhibitor | 1 µM | activity vs control | 118% | COc1cc(/C=C/C(=O)CC(=O)/C=C/c2ccc(O)c(OC)c2)ccc1O
